Laboratory results published in paper PMC4021529 (British Journal of Cancer, 2014).
“Also recorded” adds a separate entry of the source. Marks after values point to notes of the source that are not given here.

What was measured:
Assay type in all cases: in vivo, human
Adverse events = conditions: schedule B
Plasma pharmacokinetics = conditions: for clearance / AUC(0-inf) / MRT / Vd: human, plasma, iv; for AUC0–∞,norm / Cmax,norm / AUC0–168,norm: gMean, dose normalised
advanced solid tumours = test: Objective tumour response; conditions: for median PFS: all dose groups
Summary of the method: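 Patients with advanced solid tumours at two Taiwanese sites. Test compound given as a 2-h IV infusion on day 1 (schedule A) or days 1 and 8 (schedule B), every 3 weeks. CT or MRI at baseline and at the end of every other course, assessed by RECIST 1.0. PFS estimated by Kaplan–Meier.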

[1] = 200 mg (n=3), irrespective of relatedness
[2] = total (n=27), irrespective of relatedness
[3] = schedule A, 100 mg (n=3), first 2-h i.v. infusion
[4] = schedule A, 200 mg (n=3), first 2-h i.v. infusion
[5] = schedule A, 250 mg (n=5), first 2-h i.v. infusion
[6] = schedule A, 300 mg (n=16), first 2-h i.v. infusion

With `CC[C@@H]1C(=O)N(C)c2cnc(Nc3ccc(C(=O)N[C@H]4CC[C@H](N5CCN(CC6CC6)CC5)CC4)cc3OC)nc2N1C(C)C` [volasertib] the “Infection grade 3, number of patients” value (Adverse events; [1]) was 1 n, the “Leukopenia grade 4, number of patients” value (Adverse events; [1]) was 1 n and the “Neutropenia grade 4, number of patients” value (Adverse events; [1]) was 2 n. For the same compound, the “Thrombocytopenia grade 3, number of patients” value (Adverse events; [1]) was 2 n, the “Upper GI haemorrhage grade 3, number of patients” value (Adverse events; [1]) was 1 n and the “drug-related anaemia, incidence” value (Adverse events; all doses) was 18.5%. For the same compound, the “drug-related leukopenia, incidence” value (Adverse events; all doses) was 33.3%, the “drug-related neutropenia, incidence” value (Adverse events; all doses) was 33.3% and the “drug-related thrombocytopenia, incidence” value (Adverse events; all doses) was 14.8%. The “Abdominal distension grade 3, number of patients” value (Adverse events; [2]) was 1 (3.7) n (%), the “Abdominal pain grade 3, number of patients” value (Adverse events; [2]) was 2 (7.4) n (%) and the “Anaemia grade 3, number of patients” value (Adverse events; [2]) was 4 (14.8) n (%). For the same compound, the “Anaemia grade 4, number of patients” value (Adverse events; [2]) was 2 (7.4) n (%), the “Decreased appetite grade 3, number of patients” value (Adverse events; [2]) was 1 (3.7) n (%) and the “Dizziness grade 3, number of patients” value (Adverse events; [2]) was 1 (3.7) n (%). The “Dyspnoea grade 3, number of patients” value (Adverse events; [2]) was 1 (3.7) n (%), the “Fatigue grade 3, number of patients” value (Adverse events; [2]) was 2 (7.4) n (%) and the “Febrile neutropenia grade 3, number of patients” value (Adverse events; [2]) was 1 (3.7) n (%). For the same compound, the “Hypokalaemia grade 3, number of patients” value (Adverse events; [2]) was 2 (7.4) n (%), the “Ileus grade 3, number of patients” value (Adverse events; [2]) was 2 (7.4) n (%) and the “Infection grade 3, number of patients” value (Adverse events; [2]) was 2 (7.4) n (%). For the same compound, the “Leukopenia grade 3, number of patients” value (Adverse events; [2]) was 1 (3.7) n (%), the “Leukopenia grade 4, number of patients” value (Adverse events; [2]) was 1 (3.7) n (%) and the “Neutropenia grade 3, number of patients” value (Adverse events; [2]) was 2 (7.4) n (%). The “Neutropenia grade 4, number of patients” value (Adverse events; [2]) was 3 (11.1) n (%), the “Pain grade 3, number of patients” value (Adverse events; [2]) was 2 (7.4) n (%) and the “Rash grade 3, number of patients” value (Adverse events; [2]) was 1 (3.7) n (%). The “Thrombocytopenia grade 3, number of patients” value (Adverse events; [2]) was 2 (7.4) n (%), the “Upper GI haemorrhage grade 3, number of patients” value (Adverse events; [2]) was 2 (7.4) n (%) and the “Vomiting grade 3, number of patients” value (Adverse events; [2]) was 1 (3.7) n (%). The “apparent terminal half-life (t1/2)” value (Plasma pharmacokinetics; 2-h i.v. infusion, summary across doses) was 135 h, the clearance (Plasma pharmacokinetics) was > 770 mL/min and the AUC(0-inf) (Plasma pharmacokinetics; 100 mg) was 2140 ng·h/mL. For the same compound, the MRT (Plasma pharmacokinetics; 100 mg) was 163 h, the Vd (Plasma pharmacokinetics; 100 mg) was 7600 L and the clearance (Plasma pharmacokinetics; 100 mg) was 780 mL/min. It also gave an AUC(0-inf) (Plasma pharmacokinetics; 200 mg) of 3280 ng·h/mL, an MRT (Plasma pharmacokinetics; 200 mg) of 98.2 h and a Vd (Plasma pharmacokinetics; 200 mg) of 5980 L. For the same compound, the clearance (Plasma pharmacokinetics; 200 mg) was 1020 mL/min, the AUC(0-inf) (Plasma pharmacokinetics; 250 mg) was 6140 ng·h/mL and the MRT (Plasma pharmacokinetics; 250 mg) was 109 h. It also gave a Vd (Plasma pharmacokinetics; 250 mg) of 4440 L, a clearance (Plasma pharmacokinetics; 250 mg) of 679 mL/min and an AUC(0-inf) (Plasma pharmacokinetics; 300 mg) of 6260 ng·h/mL. The MRT (Plasma pharmacokinetics; 300 mg) was 103 h, the Vd (Plasma pharmacokinetics; 300 mg) was 4920 L and the clearance (Plasma pharmacokinetics; 300 mg) was 798 mL/min. For the same compound, the AUC(0-inf) (Plasma pharmacokinetics; 350 mg) was 9790 ng·h/mL, the MRT (Plasma pharmacokinetics; 350 mg) was 93 h and the Vd (Plasma pharmacokinetics; 350 mg) was 3320 L. The clearance (Plasma pharmacokinetics; 350 mg) was 596 mL/min, the elimination route (Plasma pharmacokinetics; low exposures of main metabolite, data not shown) was “primarily eliminated unchanged” and the “AUC0–∞,norm” value (Plasma pharmacokinetics; [3]) was 21.4 ng·h/mL/mg. The “Cmax,norm” value (Plasma pharmacokinetics; [3]) was 1.86 ng/mL/mg, the “AUC0–∞,norm” value (Plasma pharmacokinetics; [4]) was 16.4 ng·h/mL/mg and the “Cmax,norm” value (Plasma pharmacokinetics; [4]) was 2.70 ng/mL/mg. For the same compound, the “AUC0–∞,norm” value (Plasma pharmacokinetics; [5]) was 24.6 ng·h/mL/mg, the “Cmax,norm” value (Plasma pharmacokinetics; [5]) was 2.16 ng/mL/mg and the “AUC0–∞,norm” value (Plasma pharmacokinetics; [6]) was 20.9 ng·h/mL/mg. For the same compound, the “Cmax,norm” value (Plasma pharmacokinetics; [6]) was 1.63 ng/mL/mg, the “AUC0–∞,norm” value (Plasma pharmacokinetics; schedule A, 350 mg (n=2), first 2-h i.v. infusion) was 28.0 ^a (ng h ml^−1) mg^−1 and the “Cmax,norm” value (Plasma pharmacokinetics; schedule A, 350 mg (n=3), first 2-h i.v. infusion) was 1.93 ng/mL/mg. For the same compound, the “AUC0–168,norm” value (Plasma pharmacokinetics; schedule B, 50 mg (n=3), first 2-h i.v. infusion) was 11.8 ^b (ng h ml^−1) mg^−1, the “Cmax,norm” value (Plasma pharmacokinetics; schedule B, 50 mg (n=4), first 2-h i.v. infusion) was 2.12 ng/mL/mg and the “Cmax,norm” value (Plasma pharmacokinetics; schedule B, 100 mg (n=3), first 2-h i.v. infusion) was 2.34 ng/mL/mg. For the same compound, the “AUC0–168” value (Plasma pharmacokinetics; schedule B, 100 mg, first 2-h i.v. infusion, n=2, individual values) was 1390 ng·h/mL, the “AUC0–168,norm” value (Plasma pharmacokinetics; schedule B, 150 mg (n=14), first 2-h i.v. infusion) was 12.6 ^d (ng h ml^−1) mg^−1 and the “Cmax,norm” value (Plasma pharmacokinetics; schedule B, 150 mg (n=15), first 2-h i.v. infusion) was 1.56 ng/mL/mg. The “AUC0–168,norm” value (Plasma pharmacokinetics; schedule B, 200 mg (n=2), first 2-h i.v. infusion) was 16.6 ^a (ng h ml^−1) mg^−1, the “Cmax,norm” value (Plasma pharmacokinetics; schedule B, 200 mg (n=3), first 2-h i.v. infusion) was 2.05 ng/mL/mg and the accumulation (Plasma pharmacokinetics; schedule B, administration on day 1 and day 8) was “No accumulation”. For the same compound, the “partial responses in the study” value (advanced solid tumours; 59 treated patients, both schedules) was “two pre-treated patients; also recorded: Two partial responses”, the “duration of stable disease, individual patient” value (advanced solid tumours; bladder urothelial cancer with lymph node metastasis, 50 mg schedule B) was > 8 months and the “patients with stable disease as best overall response” value (“patients with stable disease” below) (advanced solid tumours; overall, both schedules) was 26 (44.1%) patients (%). The “patients with stable disease” value (advanced solid tumours; schedule A) was 14 (43.8%) patients (%), the “median PFS” value (advanced solid tumours; schedule A) was 49 days and the “patients with stable disease” value (advanced solid tumours; schedule B) was 12 (44.4%) patients (%). The “median PFS” value (advanced solid tumours; schedule B) was 56 days and the “best response of individual patient” value (advanced solid tumours; ureteral urothelial carcinoma (wild-type FGFR3), 350 mg schedule A, two courses) was “partial response”.
